In ChEMBL document CHEMBL1687827, “Profiling the Aspergillus fumigatus proteome in response to caspofungin” (2011):
Activity calls are given as the source filed them. The calls are words filed in the database; no cut-off is given here.

Legend:
Aspergillus fumigatus [1] = assay: Induction of change in IgE-binding protein level in iTRAQ-116 labelled secreted fraction of drug-susceptible Aspergillus fumigatus KU80 delta-akuB at 0.12 ug/ml after 48 hrs in YPD medium by MS (MS/MS) analysis relative to control; format: functional
Summary of the method: (§1)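 Conidia at 1 × 10⁵/ml grown shaking at 37°C in YPD with or without 0.12 μg/ml caspofungin; mycelia filtered at 24 or 48 h. Secreted fraction taken from the filtrate; cell wall/plasma membrane pellet recovered after French-press lysis and a 5,000 × g spin. Proteins trypsin-digested and iTRAQ-labelled, drug vs no-drug channels at each time, then 2D LC-MS/MS. Protein ratio is the median of ratios from uniquely assigned peptides after median normalization.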

Aspergillus fumigatus [2] = assay: Induction of change in hypothetical protein locus AFUA_5G14680 level in iTRAQ-116 labelled secreted fraction of drug-susceptible Aspergillus fumigatus KU80 delta-akuB at 0.12 ug/ml after 48 hrs in YPD medium by MS (MS/MS) analysis relative to control; format: functional
Summary of the method: (§2)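 Conidia (1 × 10⁵/ml) grown in YPD, 37°C, 225 rpm, ± 0.12 μg/ml caspofungin; filtrate taken as secreted fraction, French-press lysate 5,000 × g pellet as cell wall/plasma membrane. Trypsin digests 8-plex iTRAQ-labelled (drug-free channels as references), pooled, 2D-chromatography, MS/MS. Median-normalized; protein ratio = median of unique-peptide ratios, log2 normalized.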

Aspergillus fumigatus [3] = assay: Induction of change in cytochrome b5, putative protein level in iTRAQ114 labelled secreted fraction of drug-resistant Aspergillus fumigatus EMFR-S678P at 0.12 ug/ml after 24 hrs in YPD medium by MS (MS/MS) analysis relative to control; format: functional
Summary of the method: (§3)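 Conidia at 1 × 10⁵/ml were grown at 37°C, shaking at 225 rpm, in YPD with or without 0.12 μg/ml caspofungin for 24 or 48 h. The culture filtrate was kept as the secreted fraction. Mycelia were lysed by French press in HEPES/glycerol/EDTA/PMSF/DTT buffer, and the 5,000 × g pellet was washed to give CW/PM. Proteins were reduced, alkylated and trypsin-digested at 37°C overnight, then iTRAQ-labelled and run by 2D LC-MS/MS. Ratios are the median of unique-peptide ratios, median-normalized, versus the no-drug control.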

Aspergillus fumigatus [4] = assay: Induction of change in cell wall protein PhiA protein level in iTRAQ-116 labelled secreted fraction of drug-resistant Aspergillus fumigatus EMFR-S678P at 0.12 ug/ml after 48 hrs in YPD medium by MS (MS/MS) analysis relative to control; format: functional, organism-based; summary of the method: as §3
Aspergillus fumigatus [5] = assay: Induction of change in Ribosomal protein S5 protein level in iTRAQ114 labelled cell wall fraction of drug-resistant Aspergillus fumigatus EMFR-S678P at 0.12 ug/ml after 24 hrs in YPD medium by MS (MS/MS) analysis relative to control; format: functional, organism-based; summary of the method: as §3
Aspergillus fumigatus [6] = assay: Induction of change in GNAT family acetyltransferase, putative protein level in iTRAQ-116 labelled secreted fraction of drug-resistant Aspergillus fumigatus EMFR-S678P at 0.12 ug/ml after 48 hrs in YPD medium by MS (MS/MS) analysis relative to control; format: functional; summary of the method: as §3
Aspergillus fumigatus [7] = assay: Induction of change in ribosomal protein L14 protein level in iTRAQ114 labelled secreted fraction of drug-susceptible Aspergillus fumigatus KU80 delta-akuB at 0.12 ug/ml after 24 hrs in YPD medium by MS (MS/MS) analysis relative to control; format: functional; summary of the method: as §2
Aspergillus fumigatus [8] = assay: Induction of change in Class III chitinase ChiA1 protein level in iTRAQ114 labelled cell wall fraction of drug-susceptible Aspergillus fumigatus KU80 delta-akuB at 0.12 ug/ml after 24 hrs in YPD medium by MS (MS/MS) analysis relative to control; format: functional; summary of the method: as §3
Aspergillus fumigatus [9] = assay: Induction of change in GNAT family acetyltransferase, putative protein level in iTRAQ-118 labelled cell wall fraction of drug-resistant Aspergillus fumigatus EMFR-S678P at 0.12 ug/ml after 24 hrs in YPD medium by MS (MS/MS) analysis relative to control; format: functional, organism-based; summary of the method: as §3
Aspergillus fumigatus [10] = assay: Induction of change in Plasma membrane H-ATPase Pma1 protein level in iTRAQ114 labelled cell wall fraction of drug-resistant Aspergillus fumigatus EMFR-S678P at 0.12 ug/ml after 24 hrs in YPD medium by MS (MS/MS) analysis relative to control; format: functional; summary of the method: as §3
Aspergillus fumigatus [11] = assay: Induction of change in BYS1 domain protein, putative protein level in iTRAQ-118 labelled cell wall fraction of drug-resistant Aspergillus fumigatus EMFR-S678P at 0.12 ug/ml after 24 hrs in YPD medium by MS (MS/MS) analysis relative to control; format: functional, organism-based; summary of the method: as §3
Aspergillus fumigatus [12] = assay: Induction of change in tripeptidyl-peptidase (TppA), putative protein level in iTRAQ-116 labelled secreted fraction of drug-susceptible Aspergillus fumigatus KU80 delta-akuB at 0.12 ug/ml after 48 hrs in YPD medium by MS (MS/MS) analysis relative to control; format: functional; summary of the method: as §2
Aspergillus fumigatus [13] = assay: Induction of change in citrate synthase, eukaryotic protein level in iTRAQ-116 labelled cell wall fraction of drug-susceptible Aspergillus fumigatus KU80 delta-akuB at 0.12 ug/ml after 48 hrs in YPD medium by MS (MS/MS) analysis relative to control; format: functional; summary of the method: as §1
Aspergillus fumigatus [14] = assay: Induction of change in molecular chaperone and allergen Mod-E/Hsp90/Hsp1 protein level in iTRAQ-116 labelled secreted fraction of drug-resistant Aspergillus fumigatus EMFR-S678P at 0.12 ug/ml after 48 hrs in YPD medium by MS (MS/MS) analysis relative to control; format: functional; summary of the method: as §3
Aspergillus fumigatus [15] = assay: Induction of change in hypothetical gene locus AFUA_6G02310 expression in drug-susceptible Aspergillus fumigatus KU80 delta-akuB at 0.12 ug/ml after 24 hrs in YPD medium by microarray analysis relative to control; format: functional
Summary of the method: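 Mycelia grown in YPD ± 0.12 μg/ml caspofungin (1 × 10⁵ conidia/ml, 37°C, shaking) and harvested at 24 or 48 h. Total RNA extracted, DNase-treated and quality-checked; 2 μg labelled per TIGR SOP M007 and hybridized to whole-genome arrays. Three independent experiments with dye flip (6 replicates); drug vs untreated fold change.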

Aspergillus fumigatus [16] = assay: Induction of change in cytochrome c protein level in iTRAQ114 labelled secreted fraction of drug-susceptible Aspergillus fumigatus KU80 delta-akuB at 0.12 ug/ml after 24 hrs in YPD medium by MS (MS/MS) analysis relative to control; format: functional; summary of the method: as §1
Aspergillus fumigatus [17] = assay: Antifungal activity against drug-resistant Aspergillus fumigatus EMFR-S678P assessed as change in hyphal morphology by RPMI medium; format: functional; conditions: read-out: MEC
Summary of the method: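 CLSI M38-A2 broth microdilution, run in triplicate in RPMI or YPD medium as the line specifies. Caspofungin was dissolved in sterile water. The minimum effective concentration (MEC) was the lowest concentration giving a significant change in hyphal morphology visible to the eye.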

Aspergillus fumigatus [18] = assay: Induction of change in antigenic mitochondrial protein HSP60, putative protein level in iTRAQ-116 labelled secreted fraction of drug-resistant Aspergillus fumigatus EMFR-S678P at 0.12 ug/ml after 48 hrs in YPD medium by MS (MS/MS) analysis relative to control; format: functional; summary of the method: as §3

CC[C@H](C)C[C@H](C)CCCCCCCCC(=O)N[C@H]1C[C@@H](O)[C@@H](NCCN)NC(=O)[C@@H]2[C@@H](O)CCN2C(=O)[C@H]([C@H](O)CCN)NC(=O)[C@H]([C@H](O)[C@@H](O)c2ccc(O)cc2)NC(=O)[C@@H]2C[C@@H](O)CN2C(=O)[C@H]([C@@H](C)O)NC1=O [CASPOFUNGIN]
fold change (FC) (Aspergillus fumigatus [1]): -1
fold change (FC) (Aspergillus fumigatus [2]): -2.5
fold change (FC) (Aspergillus fumigatus [3]): -1.32
Activity (Aspergillus fumigatus [4]): inactive
Activity (Aspergillus fumigatus [5]): inactive
fold change (FC) (Aspergillus fumigatus [6]): -1.07
fold change (FC) (Aspergillus fumigatus [7]): -1.1
fold change (FC) (Aspergillus fumigatus [8]): -12.1
Activity (Aspergillus fumigatus [9]): inactive
fold change (FC) (Aspergillus fumigatus [10]): -1.15
Activity (Aspergillus fumigatus [11]): inactive
fold change (FC) (Aspergillus fumigatus [12]): 3.2
fold change (FC) (Aspergillus fumigatus [13]): -1.2
fold change (FC) (Aspergillus fumigatus [14]): -1.07
fold change (FC) (Aspergillus fumigatus [15]): 3.8
fold change (FC) (Aspergillus fumigatus [16]): -2.6
minimal effective concentration (Aspergillus fumigatus [17]): > 16 µg/mL
fold change (FC) (Aspergillus fumigatus [18]): -1.15
